According to ChEMBL document CHEMBL1155142, “Promoter and transcription analysis of penicillin-binding protein genes in Streptococcus gordonii” (2007):
In brackets after ≈: the same amount, converted by molar mass. Activity calls are given as the source filed them. The rule behind the calls is not given here.

What was measured:
[1] = test system: Streptococcus gordonii; assay: Effect on pbp2B gene expression in penicillin-resistant Streptococcus gordonii with penicillin binding protein PR1_2 evolved mutation assessed as relative luciferase units relative to control; assay type: functional, organism-based
Summary of the method: (§1)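 pbp promoter–luc transcriptional fusions integrated into the chromosome of resistant strain PR1_2evolved. Cells grown at 37°C in BHI without aeration from a 1/100 overnight inoculum. Penicillin G at 1/2× or 1/8× MIC added at OD620 0.12. Samples taken into sodium citrate pH 5.5, with 1 mM D-luciferin solution in glycylglycine/MgSO4 buffer added. Light read 10 s at 22°C; RLU normalised to OD620, expressed as % of untreated; means of six experiments.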

[2] = test system: Streptococcus gordonii; assay: Antibacterial activity against Streptococcus gordonii with penicillin binding protein mutation; assay type: functional
[3] = test system: Streptococcus gordonii; assay: Antibacterial activity against wild type penicillin-susceptible Streptococcus gordonii at 2 times MIC; assay type: functional, organism-based
Summary of the method: (§2)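 S. gordonii was grown at 37°C in BHI broth without aeration from a 1/100 inoculum of an overnight culture. Penicillin G was added once OD620 reached 0.12, and growth was followed by OD620 against an untreated culture.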

[4] = test system: Streptococcus gordonii; assay: Antibacterial activity against Streptococcus gordonii with non penicillin binding protein mutation; assay type: functional
[5] = test system: Streptococcus gordonii; assay: Induction of pbp2A gene expression in wild type penicillin-susceptible Streptococcus gordonii assessed as relative luciferase units relative to control; assay type: functional, organism-based
Summary of the method: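 The pbp2A promoter was fused to promoterless luc on the chromosome (integrative pJDC9) in S. gordonii grown in BHI at 37°C, and penicillin G was added at OD620 0.12. Samples of 100 µl went into sodium citrate pH 5.5, then 50 µl of 1 mM D-luciferin in glycylglycine/MgSO4 buffer was added. Light was read for 10 s after a 2 s delay at 22°C, normalized to OD620, and expressed as % of the untreated culture.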

[6] = test system: Streptococcus gordonii; assay: Increase in pbp1A gene expression in penicillin-resistant Streptococcus gordonii with penicillin binding protein PR1_2 evolved mutation assessed as relative luciferase units relative to control; assay type: functional; summary of the method: as §1
[7] = test system: Streptococcus gordonii; assay: Increase in pbp2A gene expression in penicillin-resistant Streptococcus gordonii with penicillin binding protein PR1_2 evolved mutation assessed as relative luciferase units relative to control; assay type: functional; summary of the method: as §1
[8] = test system: Streptococcus gordonii; assay: Increase in pbp1A gene expression in penicillin-resistant Streptococcus gordonii with penicillin binding protein PR1_2 evolved mutation at 1/8 times MIC assessed as relative luciferase units relative to control; assay type: functional, organism-based; summary of the method: as §1
[9] = test system: Streptococcus gordonii; assay: Increase in pbp1A gene expression in penicillin-resistant Streptococcus gordonii with penicillin binding protein PR1_2 evolved mutation at 1/2 times MIC assessed as relative luciferase units relative to control; assay type: functional, organism-based; summary of the method: as §1
[10] = test system: Streptococcus gordonii; assay: Increase in pbp1B gene expression in penicillin-resistant Streptococcus gordonii with penicillin binding protein PR1_2 evolved mutation assessed as relative luciferase units relative to control; assay type: functional; summary of the method: as §1
[11] = test system: Streptococcus gordonii; assay: Increase in pbp2X gene expression in penicillin-resistant Streptococcus gordonii with penicillin binding protein PR1_2 evolved mutation assessed as relative luciferase units relative to control; assay type: functional; summary of the method: as §1
[12] = test system: Streptococcus gordonii; assay: Effect on pbp2X gene expression in penicillin-resistant Streptococcus gordonii with penicillin binding protein PR1_2 evolved mutation assessed as relative luciferase units relative to control; assay type: functional, organism-based; summary of the method: as §1
[13] = test system: Streptococcus gordonii; assay: Increase in pbp2B gene expression in penicillin-resistant Streptococcus gordonii with penicillin binding protein PR1_2 evolved mutation assessed as relative luciferase units relative to control; assay type: functional; summary of the method: as §1
[14] = test system: Streptococcus gordonii; assay: Increase in pbp2A gene expression in penicillin-resistant Streptococcus gordonii with penicillin binding protein PR1_2 evolved mutation at 1/2 times MIC assessed as relative luciferase units relative to control; assay type: functional, organism-based; summary of the method: as §1
[15] = test system: Streptococcus gordonii; assay: Antibacterial activity against wild type penicillin-susceptible Streptococcus gordonii at 4 times MIC; assay type: functional, organism-based; summary of the method: as §2
[16] = test system: Streptococcus gordonii; assay: Antibacterial activity against penicillin-resistant Streptococcus gordonii with penicillin binding protein PR1_2 evolved mutation; assay type: functional

How did the Activity [1] turn out when `CC1(C)S[C@@H]2[C@H](NC(=O)Cc3ccccc3)C(=O)N2[C@H]1C(=O)O` [PENICILLIN G] was run?
Its Activity is “inactive”.

What about the MIC [2] of the same compound?
The MIC was 0.5 µg/mL (≈ 1.5 µM).

And the Activity [3]?
The Activity was “Active”.

And the MIC [4]?
Its MIC is 8 ng/mL (≈ 0.0239 µM).

And the Activity [5]?
Its Activity is “Active”.

And the Activity [6]?
The Activity was 1.55.

And the Activity [7]?
Its Activity is 1.59.

And the Activity [8]?
Its Activity is “Active”.

And the Activity [9]?
The Activity was “Active”.

And the Activity [10]?
The Activity was 0.7.

What about the Activity [11] of the same compound?
The Activity was 2.1.

And the Activity [12]?
The Activity was “Active”.

What about the Activity [13] of the same compound?
The Activity was 1.39.

What about the Activity [14] of the same compound?
Its Activity is “Active”.

And the Activity [15]?
Its Activity is “Active”.

What about the MIC [16] of the same compound?
The MIC was 2 µg/mL (≈ 5.98 µM).
